# NOD2-RIPK2 inh – inhibitors of human NOD2-RIPK2 interaction; O43353; CHO BLA complementation NOD2-RIPK2, CCF4 ratio; inhibition, % at 4.98 µM; 360,000 tested, 0.38% active; AID 624267; in the data active = inhibition above about 21%;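 also: 0% = vehicle only and 100% = reference blocker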
# MIN6 prolif – induces beta-cell replication in MIN6 cells; MIN6 cells proliferation, ATPlite luminescence, 48 h; cells starved in 0.2% serum; 100% = growth in 10% serum; 330,000 tested, 0.29% active; AID 2380; proliferation, % at 10 µM;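 active = compounds whose signal lies at least 3.5 SD above the mean of all wells on their plate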;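 also: 0% = DMSO-treated cells in low-serum medium and 100% = 10% serum control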
# TLR9-MyD88 inh – inhibitors of human TLR9-MyD88 binding | CHO BLA complementation TLR9-MyD88, CCF4 FRET ratio | 340,000 tested, 0.21% active | inhibition, % at 4.98 µM | AID 504734;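 active = inhibition above the mean over all tested compounds plus 3 SD, cut at about 21% in these data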;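 also: 0% = DMSO only wells and 100% = clavulanate BLA inhibitor control wells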
# TLR4 MyD88 comp – TLR4-MyD88 interaction inhibition in cells | HeLa CL3-4 TLR4/MyD88 BLA complementation, FRET ratio | inhibition, % at 8.4 µM | 200,000 tested, 0.18% active | AID 861 | O00206+Q99836; in the data active = inhibition above about 25%;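 also: 0% = vehicle and 100% = reference inhibitor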
# Target sequence (O00206 whole entry, looked up): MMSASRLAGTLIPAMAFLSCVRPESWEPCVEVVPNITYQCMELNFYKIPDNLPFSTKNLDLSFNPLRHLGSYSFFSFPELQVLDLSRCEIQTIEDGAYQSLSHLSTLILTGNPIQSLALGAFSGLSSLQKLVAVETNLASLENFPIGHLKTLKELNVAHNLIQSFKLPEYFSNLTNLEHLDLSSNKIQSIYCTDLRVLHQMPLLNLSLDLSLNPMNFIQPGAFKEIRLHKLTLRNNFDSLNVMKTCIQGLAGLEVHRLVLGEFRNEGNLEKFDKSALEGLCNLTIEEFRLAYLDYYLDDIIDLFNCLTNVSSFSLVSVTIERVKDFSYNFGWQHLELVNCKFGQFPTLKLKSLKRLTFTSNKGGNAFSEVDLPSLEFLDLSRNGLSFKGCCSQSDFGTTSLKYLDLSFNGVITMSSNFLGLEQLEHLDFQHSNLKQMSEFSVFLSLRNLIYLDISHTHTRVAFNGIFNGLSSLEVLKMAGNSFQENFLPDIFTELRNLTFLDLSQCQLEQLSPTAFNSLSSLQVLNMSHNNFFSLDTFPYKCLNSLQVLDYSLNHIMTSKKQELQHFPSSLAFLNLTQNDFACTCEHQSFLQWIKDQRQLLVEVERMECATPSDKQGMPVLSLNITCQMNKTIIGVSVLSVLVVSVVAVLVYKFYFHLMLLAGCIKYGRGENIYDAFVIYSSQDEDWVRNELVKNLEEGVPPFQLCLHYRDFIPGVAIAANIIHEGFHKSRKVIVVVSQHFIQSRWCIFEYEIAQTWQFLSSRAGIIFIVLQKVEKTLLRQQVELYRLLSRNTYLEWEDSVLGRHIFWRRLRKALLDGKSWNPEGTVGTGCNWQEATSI
# Target sequence (Q99836 whole entry, looked up): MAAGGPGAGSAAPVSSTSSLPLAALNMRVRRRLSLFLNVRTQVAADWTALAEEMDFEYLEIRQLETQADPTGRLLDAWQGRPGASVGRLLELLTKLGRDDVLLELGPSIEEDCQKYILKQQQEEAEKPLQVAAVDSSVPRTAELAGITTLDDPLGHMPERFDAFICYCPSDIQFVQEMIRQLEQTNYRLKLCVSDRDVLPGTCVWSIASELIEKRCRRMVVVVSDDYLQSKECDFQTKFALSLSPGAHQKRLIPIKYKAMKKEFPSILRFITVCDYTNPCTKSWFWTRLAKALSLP
# MC4R antag cAMP – human MC4R antagonism in cAMP assay; P32245; MC4R-expressing cells, MTII-stimulated cAMP, LANCE TR-FRET; inhibition, % at 6.5 µM; 360,000 tested, 0.48% active;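 active = inhibition above its plate's cutoff, the mean of tested wells on that plate plus 3 SD, cut at about 29% in these data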;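 also: 0% = Melanotan II alone and 100% = Melanotan II plus saturating MCL0020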
#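 System – human MC4R-expressing U2OS cells · Also added – Melanotan II · Dosing – one concentration, 6.5 µM nominal · Timing – 30-min compound, 1-h challenge, 1-h detection, room temperature · Measured by – Eu-cAMP/anti-cAMP TR-FRET, emission 671 nm · Replicates – singlicate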
# MC4R barr agon – human MC4R agonism via beta-arrestin | 360,000 tested, 0.98% active | activation, % at 8.9 µM | P32245 | U2OS MC4R beta-arrestin complementation, luminescence; percent of melanotan II response, DMSO zero | AID 540308;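 active = activation above a per-plate cutoff, the mean activation of sample wells on that plate plus 3 SD, cut at about 8% in these data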
# MC4R barr ag – human MC4R beta-arrestin agonism confirmation. shares compounds with MC4R barr agon. U2OS MC4R beta-arrestin recruitment, luminescence; scaled DMSO 0%, Melanotan II 100%. activation, % at 8.9 µM. 2,400 tested, 31% active;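 active = mean activation across replicates above the hit cutoff set in the earlier primary screen, cut at about 8% in these data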
# MOR DOR agonist – counter-screen for MC4R agonists: agonists of mu-delta opioid heterodimer. shares compounds with MC4R barr agon. U2OS PathHunter beta-arrestin, beta-gal luminescence; percent of deltorphin B response, DMSO zero. activation, % at 9.2 µM. 2,400 tested, 5.8% active;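 active = mean activation across replicates exceeds the hit threshold derived in the earlier primary screen, cut at about 18% in these data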;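 also: 100% = deltorphin B at 0.9 µM final and 0% = DMSO alone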
# An asterisk follows results filed as active; / = not tested or not shown. Sampled rows, rich in hits. Any-hit rate of the full collection: about 2.1%.
SMILES,NOD2-RIPK2 inh,MIN6 prolif,TLR9-MyD88 inh,TLR4 MyD88 comp,MC4R antag cAMP,MC4R barr agon,MC4R barr ag,MOR DOR agonist
CCCCCCOc1ccc(/C(C)=N/NC2=NCCN2)cc1[N+](=O)[O-],-10,-6,-10,3,4,14*,12*,10
COc1ccc(-c2nn(-c3ccccc3)cc2/C=C2/SC(=S)N(CCC(=O)O)C2=O)cc1,-9,-5,-3,/,5,2,/,/
C=CCn1c(SCC(=O)NCCCC)nc2scc(-c3ccco3)c2c1=O,-1,-3,3,-7,3,-3,/,/
S=C1NCN(C2CCCCC2)CN1c1ccccc1,-1,-1,-3,/,2,-1,/,/
NS(=O)(=O)c1ccc(CCNc2nc3c(-c4cccc(F)c4)nnn3c3ccccc23)cc1,-8,-3,-2,10,-51,15*,11*,13
O=S(=O)(N(Cc1ccccc1)[C@H](CO)Cc1ccccc1)N(Cc1ccccc1)[C@H](CO)Cc1ccccc1,-2,2,-15,/,14,28*,7,6
c1ccc(Cc2nnc(-c3ccccc3)o2)cc1,0,-1,4,-20,4,15*,25*,19*
COc1ccc(/C=N\NC(=O)c2ccccc2)cc1COc1ccc(F)cc1,-2,-2,3,/,2,-4,/,/
Oc1ccc(Nc2ncnc3scc(-c4ccccc4)c23)cc1,0,1,6,10,4,12*,8,6
O=C(Nc1ccc(-c2nc3ccccc3[nH]2)cc1)c1ccccc1NS(=O)(=O)c1ccc(F)cc1,-3,-3,6,-9,25,15*,6,2
O=C(N/N=C1/CC(c2ccccc2)Oc2ccccc21)C1CC1 (configuration not stated),-10,-2,2,-8,10,9.6*,8.7*,9
O=C(Nc1c(F)cccc1F)c1ccc2c(c1)CCN2S(=O)(=O)c1ccccc1,3,5,2,/,0,-2,/,/
COc1ccc(-c2csc(NC(=O)c3ccccc3NS(=O)(=O)c3ccc(F)c(F)c3)n2)cc1,7,-5,4,3,19,15*,4,3
O=C(CCCOc1ccc(Br)cc1)NCCc1ccc(OC(F)F)cc1,5,0,-11,/,2,-1,/,/
Cc1ccc(-c2nn(-c3ccccc3)cc2/C=C2\SC(=S)N(CC(=O)O)C2=O)cc1,4,-8,4,/,-3,2,/,/
CCOC(=O)C1CCN(C(=O)C(CCSC)NC(=O)c2ccccc2OC)CC1 (configuration not stated),2,-5,-1,/,-3,-1,/,/
CCc1ccc(-c2nc(CN3CCC(C(=O)N4CCN(c5ccccn5)CC4)CC3)c(C)o2)cc1,7,-6,4,3,-5,-1,/,/
CC1(Oc2cccc(F)c2)CCN(Cc2ccc(-c3ccccc3)o2)C1 (configuration not stated),-18,/,/,/,-3,10.0*,1,5
Cc1cc(C)cc(NC(=S)N2CCN(c3ncc(C(F)(F)F)cc3Cl)CC2)c1,-10,-1,-4,/,3,17*,4,3
CCC(Oc1cc(Cl)ccc1Cl)C(=O)NN1C(=O)C2C3CCC(C3=C(C)C)C2C1=O (configuration not stated),16,-1,-10,8,4,9.9*,6,8
COC(=O)c1c(NC(=O)c2cccc([N+](=O)[O-])c2)sc(C(N)=O)c1C,10,1,5,8,-10,12*,7,3
Cc1nc2ccc(C(=O)NC(C)(C)C)cn2c1N(C)C(=O)CCc1ccccc1,2,/,/,/,0,-1,/,/
NC(=O)CC(NC(=O)c1ccc(Br)cc1)c1ccc(NCCc2ccc(F)cc2)c([N+](=O)[O-])c1 (configuration not stated),9,-8,1,/,3,13*,-1,3
COc1ccc(/C=C/C(=O)OCC(=O)NCc2ccccc2Cl)cc1OC,3,0,-8,/,-1,0,/,/
N#CCC(=O)Nc1ncc(Cc2ccccc2Cl)s1,-10,0,6,5,-9,-1,/,/
SMILES,NOD2-RIPK2 inh,MIN6 prolif,TLR9-MyD88 inh,TLR4 MyD88 comp,MC4R antag cAMP,MC4R barr agon,MC4R barr ag,MOR DOR agonist
COc1ccc(NC(=O)CC(=O)Nc2ccc(OC)cc2)cc1,-5,-3,0,/,0,1,/,/
O=C(Nc1ccc(C(=O)OC[C@@H]2CCCN3CCCC[C@H]23)cc1)c1cccc(Br)c1,6,-6,5,-15,6,12*,8,8
CCC(=O)c1ccc(OCC(=O)N2CCN(S(=O)(=O)c3ccc(Cl)s3)CC2)cc1,-5,-2,-8,/,3,-2,/,/
C/C(=N/NC(=O)CNC(=O)c1ccc2c(c1)OCO2)c1ccc2c(c1)CCCC2,-3,1,2,-9,4,12*,1,4
COc1ccc(CC(=O)NCC2CCCN(Cc3cc(OC)cc(OC)c3)C2)cc1 (configuration not stated),0,-2,-6,/,-5,-1,/,/
Cc1ccc(C(=O)NCC(=O)NC2CCC(C)CC2)s1 (configuration not stated),-6,-2,-3,/,9,1,/,/
Cc1c(C(=O)Nc2cccc([N+](=O)[O-])c2)csc1-c1ccccc1,2,-6,2,-3,3,14*,2,10
O=C(Nc1ccc(Cl)cc1Cl)c1ccc(-c2ccccc2)cc1,-3,0,-4,-16,7,2,/,/
C=CCn1c(O)c(C2=c3ccccc3=NC2=O)s/c1=N/c1nccs1,0,-6,-4,10,-4,10*,0,4
O=C(NCc1cccc(CNC(=O)c2ccco2)c1)c1ccco1,-2,-3,-5,1,2,-2,/,/
CC(=O)Nc1ccc(NC(=S)NC(=O)c2ccc(-c3ccccc3)cc2)cc1,-5,-2,/,/,6,36*,4,6
O=C(Nc1c(Cl)cccc1Cl)c1ccc(-c2ccccc2)cc1,2,0,4,-3,-1,21*,-1,11
CCc1nc(Nc2ccccc2OC)c2oc3ccccc3c2n1,-12,-1,-2,/,1,2,/,/
